Data as given in paper PMC4618645 (Pharmacology Research & Perspectives, 2015).
Several values for one entry are separate records, joined by “and”; a condition that tells them apart may be missing. Identical values can stand only once. Entries after “also recorded” stand apart in the source; their conditions may differ. Like-named read-outs stand apart in the source and are kept apart here.

Key:
[1] = Estimation of the maximum inlet concentration to the liver; set-up: species or system human; details: for absorption rate constant: assumed, roughly estimated from the data by Tomimori et al. [2013]; for maximum inlet concentration to the liver: humans, following the 50 mg oral dose, eqn. 1
[2] = humans, sesamin supplement 50 mg/day for 28 days; ref Tomimori et al. [2013]; cited from earlier work
CYP2C9 [3] = details: cited from earlier work
[4] = Pharmacokinetics of diclofenac in rats after 3 days administration of sesamin; assay type: in vivo, rat; details: for AUC(0-t) / Cmax / Tmax / half-life: rat, plasma, po, 10 mg/kg; for AUC(0-t): AUC0–24 h; for AUC(0-t) / Cmax / Tmax: diclofenac 10 mg/kg bw intragastric; for half-life: t1/2, diclofenac 10 mg/kg bw intragastric
[5] = assay type: in vivo, rat; details: rats
CYP2D6 [6] = details: CYP2D6 with MDMA in human liver microsomes; ref Heydari et al. [2004]; cited from earlier work
CYP2D6 [7] = details: humans; ref O'Mathuna et al. [2008]; cited from earlier work
[8] = molecular target: T1, CYP2C in rat liver microsomes (CYP2C11) (Rattus norvegicus, UniProt P08683); assay type: biochemical
T1 sequence (P08683 1-500): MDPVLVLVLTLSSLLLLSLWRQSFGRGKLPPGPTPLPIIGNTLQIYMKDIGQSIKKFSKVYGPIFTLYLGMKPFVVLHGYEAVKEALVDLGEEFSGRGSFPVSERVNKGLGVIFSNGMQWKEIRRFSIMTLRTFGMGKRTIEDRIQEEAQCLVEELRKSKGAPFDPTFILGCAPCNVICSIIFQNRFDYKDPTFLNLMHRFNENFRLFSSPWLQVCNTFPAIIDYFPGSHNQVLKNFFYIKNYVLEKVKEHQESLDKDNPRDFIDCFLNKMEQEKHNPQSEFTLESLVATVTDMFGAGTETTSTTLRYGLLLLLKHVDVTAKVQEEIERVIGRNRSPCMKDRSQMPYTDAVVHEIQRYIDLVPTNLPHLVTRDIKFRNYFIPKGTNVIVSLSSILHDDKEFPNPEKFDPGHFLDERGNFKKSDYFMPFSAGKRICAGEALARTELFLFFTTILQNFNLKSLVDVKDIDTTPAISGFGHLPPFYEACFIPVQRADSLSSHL

CYP2C9 [9] = molecular target: CYP2C9 (Homo sapiens, UniProt P11712); assay type: biochemical; details: human liver microsomes, pH 7.4, probe diclofenac (100 μmol/L), diclofenac hydroxylation
Sequence of CYP2C9 (Homo sapiens, UniProt P11712) (P11712 whole entry): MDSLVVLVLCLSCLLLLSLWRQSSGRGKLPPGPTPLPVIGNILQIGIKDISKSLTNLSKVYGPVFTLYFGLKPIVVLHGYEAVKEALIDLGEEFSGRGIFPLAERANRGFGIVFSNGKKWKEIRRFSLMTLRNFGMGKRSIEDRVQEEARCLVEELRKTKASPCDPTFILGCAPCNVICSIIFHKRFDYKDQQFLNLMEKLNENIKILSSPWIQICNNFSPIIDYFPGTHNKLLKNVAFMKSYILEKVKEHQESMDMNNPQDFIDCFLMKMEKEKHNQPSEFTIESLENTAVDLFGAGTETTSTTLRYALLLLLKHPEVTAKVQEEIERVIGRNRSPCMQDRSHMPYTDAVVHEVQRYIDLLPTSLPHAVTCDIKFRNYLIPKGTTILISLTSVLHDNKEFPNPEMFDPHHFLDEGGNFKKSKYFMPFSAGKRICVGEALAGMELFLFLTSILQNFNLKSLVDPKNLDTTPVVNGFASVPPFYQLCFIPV

[10] = tested on: rat CYP2C (rat liver microsomes); assay type: biochemical
In short: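 Rat liver microsomes (0.5 mg protein/mL) with 1 mmol/L NADPH in 100 mmol/L phosphate (pH 7.4), 37°C. Test compound in DMSO (20 μmol/L final) versus DMSO reference. Difference spectra (400–500 nm) were taken at 0–120 min, tracking A459 minus A500. Parent and catechol metabolites were quantified in parallel by HPLC of methanol-quenched aliquots taken at the same times. Mean ± SD, at least duplicates.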

recombinant rat CYP2C11 = molecular target: T2, recombinant rat CYP2C11 (Rattus norvegicus, UniProt P08683); assay: Sesamin-induced difference spectrum of recombinant rat CYP2C11; assay type: biochemical; details: recombinant rat CYP2C11, NADPH, 20 μmol/L sesamin
T2 sequence (P08683 1-500): T1 sequence (P08683 1-500)
In short: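 Recombinant rat CYP2C11 from baculovirus-infected insect cells (50 pmol/mL) with 1 mmol/L NADPH in 100 mmol/L phosphate (pH 7.4) at 37°C. Test compound in DMSO (20 μmol/L final) went into the sample cuvette and an equal volume of DMSO into the reference. Difference spectra were recorded over 400–500 nm after 7 and 60 min incubation.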

[11] = Plasma concentration of sesamin in rats; assay type: in vivo; details: rat, po, 100 mg/kg
In short: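 Test compound in corn oil was given intragastrically by feeding needle. The organic phase was dried and the residue taken up in 100 μL acetonitrile. HPLC: methanol/0.05% TFA gradient, fluorescence ex 298/em 325 nm; mean ± SD, n = 12.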

[12] = Hepatic sesamin concentration in rats; assay type: in vivo; details: rat, liver, oral, 100 mg/kg
rat CYP2C = assay type: in vivo; details: rats, sesamin 0, 10, 100 mg/kg bw for 7 days
In short: (§1)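 Male Sprague–Dawley rats were acclimated for 7 days before dosing. Liver microsomes: liver rinsed in ice-cold saline, homogenized in four volumes of ice-cold 1.15% KCl, spun at 10,000g for 20 min, then the supernatant at 100,000g for 60 min. The pellet was resuspended in 20 mmol/L phosphate buffer (pH 7.4) with 1.15% KCl. Protein was measured by bicinchoninate assay.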

[13] = tested on: CYP2C-mediated diclofenac hydroxylation activity; assay type: in vivo, rat; details: rats, sesamin 0, 10, 100 mg/kg bw for 7 days
In short: as §1

[14] = assumed; ref Moazzami et al. [2007]; cited from earlier work
[15] = after sesamin 10 mg/kg bw for 3 days
[16] = after sesamin 100 mg/kg bw for 3 days
[17] = control (0 mg/kg bw sesamin for 3 days)

c1cc2c(cc1[C@H]1OC[C@H]3[C@@H]1CO[C@@H]3c1ccc3c(c1)OCO3)OCO2 [episesamin]
absorption rate constant [1]: 1.5 h⁻¹
maximum inlet concentration to the liver [1]: 410 nmol/L
accumulation after repeated administration [2]: did not detect the accumulation; also recorded: no accumulation
kinact/Ki value for recombinant human CYP2C9 relative to sesamin (CYP2C9 [3]; recombinant human CYP2C9, ref previous studies of the authors): five times smaller
kinact/Ki app for CYP2C9 relative to sesamin (CYP2C9 [3]; ref Yasuda et al. [2012]): approximately one-fifth

O=C(O)Cc1ccccc1Nc1c(Cl)cccc1Cl [diclofenac]
AUC(0-t) [4, 15]: 4620 ng·h/mL
AUC(0-t) [4, 16]: 6930 ng·h/mL
AUC(0-t) [4, 17]: 4880 ng·h/mL
Cmax [4, 15]: 1200 ± 500 ng/mL
Cmax [4, 16]: 1300 ± 600 ng/mL
Cmax [4, 17]: 1800 ± 800 ng/mL
Tmax [4, 15]: 7 min
Tmax [4, 16]: 7.2 min
Tmax [4, 17]: 5.4 min
half-life [4, 15]: 14.8 ± 9.3 h
half-life [4, 16]: 11.1 ± 6.8 h
half-life [4, 17]: 10.6 ± 2.9 h
AUC(0-t) ([5]; rat, plasma, po, 10 mg/kg, AUC0–24 h, diclofenac 10 mg/kg bw intragastric, control (0 mg/kg bw sesamin at same time)): 5480 ng·h/mL
Cmax ([5]; rat, plasma, po, 10 mg/kg, Cmax, diclofenac 10 mg/kg bw intragastric, control (0 mg/kg bw sesamin at same time)): 2100 ± 1700 ng/mL
Tmax ([5]; rat, plasma, po, 10 mg/kg, Tmax, diclofenac 10 mg/kg bw intragastric, control (0 mg/kg bw sesamin at same time)): 5.6 min
half-life ([5]; rat, plasma, po, 10 mg/kg, t1/2, diclofenac 10 mg/kg bw intragastric, control (0 mg/kg bw sesamin at same time)): 9.8 ± 5.1 h

CNC(C)Cc1ccc2c(c1)OCO2 (centres unmarked) [MDMA, 3,4-Methylenedioxymethamphetamine]
kinact (CYP2D6 [6]): 0.12 to 0.26 min⁻¹
increase of dextromethorphan AUC0-8 h when administered with MDMA (CYP2D6 [7]): approximately 10 fold
increase of dextromethorphan AUC after MDMA administration (CYP2D6 [7]): approximately 10 fold
increase of dextromethorphan Cmax after MDMA administration (CYP2D6 [7]): approximately 10 fold

c1cc2c(cc1[C@H]1OC[C@H]3[C@@H]1CO[C@@H]3c1ccc3c(c1)OCO3)OCO2 [sesamin]
kinact [8]: 0.00132 s⁻¹
inhibition of 4'- and 5-hydroxylation activities toward diclofenac ([8]; rat liver microsomes, sesamin 0-50 μmol/L, preincubation 0, 5, 10 min): time- and concentration-dependently inhibited
kinact/KI ([8]; read-out: kinact/Ki app): 48.3 M⁻¹ s⁻¹
kinact (CYP2C9 [9]): 0.00217 s⁻¹
kinact/KI (CYP2C9 [9]): 96.7 M⁻¹ s⁻¹
half-life time of the MI complex of sesamin ([10]; rat liver microsomes): 0.167 h
time to disappearance of the 459 nm peak after the termination of the metabolism ([10]; rat liver microsomes): ≤ 30 min
conversion of sesamin to SC-2 via SC-1 ([10]; rat liver microsomes 0.5 mg/mL, 20 μmol/L sesamin, at 60 min): almost all of sesamin was converted to SC-2 via SC-1
peak of sesamin-induced difference spectrum (MI complex) ([10]; rat liver microsomes, NADPH, 20 μmol/L sesamin, 37°C): 459 nm
peak of sesamin-induced difference spectrum (MI complex) (recombinant rat CYP2C11): 459 nm
effect of sesamin on pharmacokinetic parameters of diclofenac (Cmax, Tmax, AUC) ([4]; sesamin 0, 10, 100 mg/kg bw for 3 days, then diclofenac 10 mg/kg bw): No significant differences
effect of sesamin on the diclofenac pharmacokinetics ([5]; sesamin 0, 10, 100 mg/kg bw and diclofenac 10 mg/kg bw simultaneously): no significant effects
Cmax [11]: 33 ng/mL and 94 nM
Tmax [11]: 1.2 ± 0.6 h
concentration at 1 h [12]: 390 ng/g and 1.1 µM
expression of CYP2C protein in liver microsomes (rat CYP2C): no significant differences; also recorded: no remarkable change
diclofenac hydroxylation activity in liver microsomes [13]: no significant effects; also recorded: no significant differences; also recorded: no remarkable change
absorption rate constant [1]: 0.5 h⁻¹
maximum inlet concentration to the liver [1]: 130 nmol/L
accumulation after repeated administration [2]: did not detect the accumulation; also recorded: no accumulation
fraction absorbed [14]: 30%
kinact (CYP2C9 [3]; CYP2C9 with sesamin in human liver microsomes, ref Yasuda et al. [2010]): 0.13 min⁻¹
